T cruzi growth-1 – T. cruzi intracellular proliferation inhibitors, primary screen, cell-based, beta-gal Tulahuen parasites, NIH3T3 host, luminescence. inhibition, % at 8.34 µM. T. cruzi beta-gal in NIH3T3, GalScreen luminescence, 90 h. AID 624255, 2012. actives 5.9% (n = 77,000);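 active = mean inhibition above about 93%, with at least 55% of replicates each passing it, limit read from the data, passing the limit was not always enough; inconclusive = only one of those two conditions holds; inactive = neither condition holds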
GASC1 inh – inhibitors of GASC-1 (KDM4C) histone demethylase, primary screen, biochemical, single concentration HTS; Lysine-specific demethylase 4C (Homo sapiens), Q9H3R0; GST-KDM4C 2-372, H3K9me3 peptide, LANCE TR-FRET; actives 0.15% (n = 96,000); inhibition, % at 12.5 µM;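 active = mean replicate inhibition above about 25%, with at least 55% of replicates also reaching it, limit read from the data, passing the limit was not always enough; inconclusive = only one of those two conditions met; inactive = neither condition met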
Target sequence (Q9H3R0 2-372 limits assumed): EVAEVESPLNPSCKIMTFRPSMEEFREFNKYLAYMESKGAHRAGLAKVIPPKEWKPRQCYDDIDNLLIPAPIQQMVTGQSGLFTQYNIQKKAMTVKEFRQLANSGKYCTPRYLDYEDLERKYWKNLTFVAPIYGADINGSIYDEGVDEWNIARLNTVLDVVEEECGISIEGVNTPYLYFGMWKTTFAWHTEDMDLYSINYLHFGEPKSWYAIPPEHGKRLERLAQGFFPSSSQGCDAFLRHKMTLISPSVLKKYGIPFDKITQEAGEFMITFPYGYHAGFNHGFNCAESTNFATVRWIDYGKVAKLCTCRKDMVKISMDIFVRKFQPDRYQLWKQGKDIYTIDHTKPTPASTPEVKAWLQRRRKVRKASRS
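reagent = H3K9me3 peptide substrate, Fe(II), 2-oxoglutarate | system = GST-tagged GASC-1 (JMJD2C) catalytic fragment, aa 2-372 | amount = enzyme final amount 10 nM | read-out = Fall in 671/618 emission ratio as inhibition | medium = HEPES buffer, pH 7.5, plus ascorbate | schedule = 30 min reaction, 60 min detection, RT | measured by = LANCE TR-FRET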
IDH1 mut inh – inhibitors of IDH1 R132H reductase, primary screen, biochemical, plate reader, single point. Isocitrate dehydrogenase [NADP] cytoplasmic (Homo sapiens), O75874. diaphorase/resazurin fluorescence, 60 min. inhibition, % at 10 µM. actives 0.18% (n = 70,000); in the data active = inhibition above about 34%; inconclusive = no clear call, values can overlap the other calls; inactive = below about 11%
T cruzi growth-2 – T. cruzi intracellular proliferation inhibitors, confirmation, cell-based, NIH3T3 host, beta-gal parasite, luminescence, cherry-pick; shares compounds with T cruzi growth-1; T. cruzi beta-gal in NIH3T3, GalScreen luminescence, 90 h; inhibition, % at 8.35 µM; actives 72% (n = 5,600); AID 651739, 2012;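 active = mean replicate inhibition above about 95% and at least 55% of replicates individually reaching it, limit read from the data; inconclusive = only one of the two criteria is met; inactive = neither criterion is met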
T cruzi growth-3 – inhibitors of intracellular T. cruzi replication, confirmation, NIH3T3 host cells, beta-gal parasites, cherry-pick, set 2 | actives 21% (n = 5,600) | shares compounds with T cruzi growth-1 | AID 651740, 2012 | T. cruzi beta-gal in NIH3T3, GalScreen luminescence, 90 h | inhibition, % at 2.09 µM;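 active = mean inhibition above about 95%, with at least 55% of replicates also reaching it, limit read from the data; inconclusive = meets just one of the two conditions; inactive = meets neither condition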
NIH3T3 tox – cytotoxicity in mouse NIH/3T3 fibroblasts, confirmation, cytotoxicity control for T. cruzi proliferation inhibitor project, cell-based, cherry-pick, single point; shares compounds with T cruzi growth-1; cytotoxicity (signal decrease), % at 8.35 µM; actives 14% (n = 5,600); NIH/3T3 viability, CellTiter-Glo ATP luminescence, 90 h;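 active = mean signal decrease across replicates above about 35% based on untreated-well scatter, with enough replicates individually passing, limit read from the data; inconclusive = no rule stated though some were filed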
3T3 cytotox 2 – NIH/3T3 fibroblast cytotoxicity, confirmation, cytotoxicity control, cell-based, cherry-pick, single point, set 2; actives 56% (n = 5,600); inhibition, % at 24.9 µM; AID 651744, 2012; shares compounds with T cruzi growth-1; NIH/3T3 viability, CellTiter-Glo ATP luminescence, 90 h;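 active = mean loss of cell viability signal at or above a set limit, and enough replicates individually reaching it; inconclusive = meets only the mean limit or only the replicate share; inactive = meets neither condition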
Numbers stand for hits; – = inactive; ? = inconclusive; · = not tested or not shown; ! = not confirmed by another sample. This is one part of a sample in which hits are shown more often than they occur.

SMILES	T cruzi growth-1	GASC1 inh	IDH1 mut inh	T cruzi growth-2	T cruzi growth-3	NIH3T3 tox	3T3 cytotox 2
O=C(Nc1cccc(F)c1)N1CCCCN2[C@@H](CO)[C@@H](c3ccc(-c4ccccc4F)cc3)[C@@H]2C1	–	–	·	·	·	·	·
C[C@@H]1CN([C@H](C)CO)C(=O)c2cc(NC(=O)Nc3ccc(F)cc3)ccc2O[C@@H](C)CCCCO[C@H]1CN(C)Cc1ccc(C(F)(F)F)cc1	–	–	·	·	·	·	·
O=S(=O)(c1ccc(F)cc1)N1CCCCN2[C@H](CO)[C@H](c3ccc(C#CC4CC4)cc3)[C@H]2C1	100.9	–	·	103.7	–	42.9	105.4
C[C@@H]1CN([C@@H](C)CO)C(=O)c2cccc(N(C)C)c2O[C@@H]1CN(C)Cc1ccc(C(F)(F)F)cc1	104.1	–	–	–	–	–	?
Cc1cccc(-n2c(C)nnc2SCC(=O)Nc2ccc(Br)cc2F)c1	·	·	–	·	·	·	·
CC(C)(O)C#Cc1ccccc1C(=O)NC(CC(=O)O)c1ccccc1 (stereo not given)	·	·	–	·	·	·	·
COC(=O)c1cc2cc(O)c(-c3c(O)cc4cc(C(=O)OC)oc(=O)c4c3O)c(O)c2c(=O)o1	·	·	–	·	·	·	·
Cc1ccc(-c2nc3cc(NC(=O)COc4ccccc4[N+](=O)[O-])ccc3o2)cc1	·	·	–	·	·	·	·
C[C@H]1CN([C@@H](C)CO)C(=O)Cc2cc(NC(=O)NC3CCCCC3)ccc2O[C@@H]1CN(C)C(=O)NC1CCCCC1	–	–	–	·	·	·	·
CCc1csc(N2[C@H](CO)[C@@H](c3ccc(-c4ccc(F)cc4)cc3)[C@@H]2C#N)n1	103	–	·	102	–	–	103
Cc1ccc(S(=O)(=O)N(C)C[C@H]2Oc3cc(C#CC4CCCC4)ccc3S(=O)(=O)N([C@H](C)CO)C[C@H]2C)cc1	125.8	–	–	97.3!	116.6	–	37.9!
C[C@@H]1CCCCO[C@@H](CN(C)S(=O)(=O)c2cccs2)[C@H](C)CN([C@@H](C)CO)C(=O)c2cc(NC(=O)Nc3ccc(C(F)(F)F)cc3)ccc2O1	99.7	–	·	104.6	114.5	–	–
CC1CCc2c(sc(NC(=O)c3cc4n(n3)C(C(F)(F)F)CC(c3ccco3)N4)c2C(N)=O)C1 (stereo not given)	·	·	–	·	·	·	·
COc1ccc(NC(=O)N(C)C[C@H]2OCCCC[C@@H](C)Oc3ccc(NC(=O)C4CCCCC4)cc3C(=O)N([C@@H](C)CO)C[C@H]2C)cc1	96.6	–	–	98.1	–	–	–
N#Cc1c(NC(=O)c2cc(S(=O)(=O)N3CCOCC3)cs2)sc2c1CCCC2	·	·	–	·	·	·	·
C[C@@H]1CN([C@@H](C)CO)S(=O)(=O)c2ccc(C#CCN(C)C)cc2O[C@@H]1CN(C)C(=O)C1CCC1	–	–	·	·	·	·	·
O=C(C[C@@H]1CC[C@@H]2[C@H](COC[C@H](O)CN2Cc2ccc3c(c2)OCO3)O1)Nc1ccc(-c2ccccc2)cc1	115.0	–	·	99.1	99.3	–	30.3
CN1C(=O)C(O)(CC(=O)c2ccco2)c2cc(Cl)ccc21 (stereo not given)	·	·	–	·	·	·	·
COc1ccccc1CC(=O)Nc1cc(Cl)ccc1C(=O)O	·	·	–	·	·	·	·
CC(=O)Nc1ccc(C(=O)CSc2nnc(-c3ccccc3Cl)o2)cc1	·	·	–	·	·	·	·
COc1ccc(S(=O)(=O)N(C)C[C@H]2Oc3cc(C#CC4CCCCC4)ccc3S(=O)(=O)N([C@@H](C)CO)C[C@H]2C)cc1	–	–	·	·	·	·	·
COC(=O)c1ccc(OCC(=O)Nc2ccc(C(C)=O)cc2)cc1	·	·	–	·	·	·	·
COc1ccc(S(=O)(=O)Nc2ccc3c(c2)C(=O)N([C@H](C)CO)C[C@H](C)[C@H](CN(C)S(=O)(=O)c2cccs2)OCCCC[C@H](C)O3)cc1	?	–	·	106	–	–	–
O=C(Nc1ccccc1)N1CCCCN2[C@@H](CO)[C@H](c3ccc(C4=CCCCC4)cc3)[C@@H]2C1	?	–	·	–	–	116.2	104.6
COc1ccc(CN(C)C[C@@H]2OCCCC[C@@H](C)Oc3ccc(NC(=O)C4CCCCC4)cc3C(=O)N([C@H](C)CO)C[C@@H]2C)cc1	–	–	–	·	·	·	·
SMILES	T cruzi growth-1	GASC1 inh	IDH1 mut inh	T cruzi growth-2	T cruzi growth-3	NIH3T3 tox	3T3 cytotox 2
CC1(C)CC(=O)C2=C(C1)N(c1ccccc1)C(=O)C2(NC(=O)c1cccnc1)C(F)(F)F (stereo not given)	·	·	–	·	·	·	·
O=S(=O)(c1ccc(F)cc1)N1CCCCN2[C@H](CO)[C@@H](c3ccc(C#CC4CC4)cc3)[C@@H]2C1	–	–	·	·	·	·	·
C[C@@H]1CN([C@H](C)CO)C(=O)c2cc(C3=CCCCC3)cnc2O[C@H]1CN(C)Cc1cccc(F)c1	–	–	–	·	·	·	·
C[C@@H]1CN([C@@H](C)CO)C(=O)Cc2cc(NS(=O)(=O)c3ccc(Cl)cc3)ccc2O[C@H]1CN(C)Cc1ccc(Cl)c(Cl)c1	?	–	–	–	–	41.5	104.3
CN1CCc2nc(SCC(=O)Nc3ccc(C(C)(C)C)cc3)c(C#N)cc2C1	·	·	–	·	·	·	·
C[C@@H]1CN([C@H](C)CO)C(=O)Cc2cc(NC(=O)Cc3cn(C)c4ccccc34)ccc2O[C@H]1CN(C)Cc1ccc(Cl)c(Cl)c1	?	–	–	98	–	–	43
COc1ccccc1CNC(=O)C[C@H]1CC[C@H]2[C@@H](COC[C@H](O)CN2Cc2cccc(-c3ccncc3)c2)O1	120.1	–	·	97.5	–	–	–
C[C@@H]1CN([C@@H](C)CO)S(=O)(=O)c2ccc(-c3cccnc3)cc2O[C@@H]1CN(C)C(=O)NC1CCCC1	·	–	–	·	·	·	·
O=C1C(=O)N(CCCn2ccnc2)C(c2ccc(Cl)cc2)C1C(=O)c1cccs1 (stereo not given)	·	·	–	·	·	·	·
CC(=O)NC[C@H]1[C@@H](c2ccc(C3=CCCCC3)cc2)[C@@H](CO)N1C(=O)C1CCC1	·	–	·	·	·	·	·
C[C@@H]1CCCCO[C@H](CN(C)S(=O)(=O)c2ccc(F)cc2)[C@H](C)CN([C@H](C)CO)C(=O)c2cc(NC(=O)Nc3ccc(F)cc3)ccc2O1	101	–	–	96	110	–	40
COCC#Cc1cnc2c(c1)C(=O)N([C@@H](C)CO)C[C@@H](C)[C@@H](CN(C)C(=O)C1CC1)O2	–	–	·	·	·	·	·
O=C1c2ccccc2C(=O)N1CCc1nc2ccccc2c(=O)n1Cc1ccccc1	·	·	–	·	·	·	·
C[C@H]1CCCCO[C@H](CN(C)CC2CC2)[C@@H](C)CN([C@@H](C)CO)C(=O)c2cc(NC(=O)C3CCCCC3)ccc2O1	102.1	–	·	–	–	–	–
Cc1ccccc1S(=O)(=O)N1CC[C@@H]2[C@H](CO)N(C)c3ccc(Br)cc3[C@@H]21	131.0	–	·	106.8	–	–	71.8

Screening data from PubChem.
